Data taken from ChEMBL document CHEMBL1795254, “Synthesis, structure-affinity relationships, and molecular modeling studies of novel pyrazolo[3,4-c]quinoline derivatives as adenosine receptor antagonists” (Bioorg Med Chem, 2011).

What was measured:
[1] = target: T1, Adenosine receptor A1 (Homo sapiens, UniProt P30542); experiment: Displacement of [3H]DPCPX from human recombinant adenosine A1 receptor expressed in CHO cell membranes by scintillation counting
T1 sequence (P30542 whole entry): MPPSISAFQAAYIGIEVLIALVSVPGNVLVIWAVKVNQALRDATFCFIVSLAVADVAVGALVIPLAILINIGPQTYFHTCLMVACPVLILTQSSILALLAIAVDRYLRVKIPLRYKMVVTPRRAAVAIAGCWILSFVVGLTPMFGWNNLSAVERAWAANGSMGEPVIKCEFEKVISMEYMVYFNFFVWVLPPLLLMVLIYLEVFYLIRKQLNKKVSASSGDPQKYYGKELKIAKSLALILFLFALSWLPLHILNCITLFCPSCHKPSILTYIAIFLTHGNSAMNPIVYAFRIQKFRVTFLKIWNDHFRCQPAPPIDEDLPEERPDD
How it was run: (§1)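 hA1 CHO membranes incubated with 1 nM [³H]DPCPX for 120 min at 25 °C in 50 mM Tris-HCl, pH 7.4. Ki from six to eight antagonist concentrations: IC50 converted by Cheng–Prusoff, curves fitted by weighted nonlinear least squares, four separate assays in duplicate (mean ± SEM). Single-concentration runs give percentage inhibition of specific binding.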

[2] = target: T2, Adenosine receptor A2a (Homo sapiens, UniProt P29274); experiment: Displacement of [3H]ZM241385 from human recombinant adenosine A2A receptor expressed in CHO cell membranes at 1 uM by scintillation counting
How it was run: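 Uses 1 nM [³H]ZM241385 with hA2A CHO membranes in 50 mM Tris-HCl, 10 mM MgCl2, pH 7.4, for 60 min at 4 °C. Ki from six to eight antagonist concentrations via Cheng–Prusoff with weighted nonlinear least-squares fitting; four assays in duplicate (mean ± SEM). Single-concentration runs give percentage inhibition.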

[3] = target: T3, Adenosine receptor A3 (Homo sapiens) (UniProt P0DMS8); experiment: Displacement of [125I]I-AB-MECA from human recombinant adenosine A3 receptor expressed in CHO cells at 1 uM by scintillation counting; type: cell-based
T3 sequence (whole entry): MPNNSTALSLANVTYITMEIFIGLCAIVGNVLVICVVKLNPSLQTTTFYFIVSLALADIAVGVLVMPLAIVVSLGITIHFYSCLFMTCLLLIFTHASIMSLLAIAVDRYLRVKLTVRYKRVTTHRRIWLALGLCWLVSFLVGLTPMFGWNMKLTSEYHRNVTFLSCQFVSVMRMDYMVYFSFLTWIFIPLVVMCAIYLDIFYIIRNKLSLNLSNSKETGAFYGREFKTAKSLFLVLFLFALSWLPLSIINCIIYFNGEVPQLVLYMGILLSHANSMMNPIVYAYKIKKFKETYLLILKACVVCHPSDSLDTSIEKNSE
How it was run: (§2)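 For hA3, CHO membranes are incubated with [¹²⁵I]AB-MECA in 50 mM Tris-HCl, 10 mM MgCl2, 1 mM EDTA, pH 7.4, for 120 min at 4 °C. Ki from six to eight ligand concentrations via Cheng–Prusoff with weighted nonlinear least-squares fitting; four assays in duplicate (mean ± SEM). Single-concentration runs give percentage inhibition.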

[4] = target: T4, Adenosine receptor A2b (Homo sapiens) (UniProt P29275); experiment: Antagonist activity at human recombinant adenosine A2B receptor expressed in CHO cells assessed as inhibition of NECA-induced cAMP levels at 1 uM; type: functional, cell-based
T4 sequence (whole entry): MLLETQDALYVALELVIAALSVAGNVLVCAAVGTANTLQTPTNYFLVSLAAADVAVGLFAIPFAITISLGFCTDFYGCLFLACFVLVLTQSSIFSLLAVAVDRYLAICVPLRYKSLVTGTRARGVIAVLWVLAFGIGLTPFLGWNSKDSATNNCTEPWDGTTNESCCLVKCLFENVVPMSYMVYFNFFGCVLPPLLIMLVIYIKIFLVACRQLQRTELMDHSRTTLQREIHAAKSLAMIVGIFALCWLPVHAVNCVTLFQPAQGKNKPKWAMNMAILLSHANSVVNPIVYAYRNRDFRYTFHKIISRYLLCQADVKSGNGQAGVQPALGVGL
How it was run: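 hA2B-transfected CHO cells (1×10⁶/assay), preincubated 10 min at 37 °C in pH 7.4 saline-Hepes-glucose buffer with 2 IU/ml adenosine deaminase and Ro 20-1724 as phosphodiesterase inhibitor. Compound tested against 200 nM NECA-stimulated cAMP. Reaction stopped with cold 6% TCA and ether-extracted. cAMP measured by competition binding with [³H]cAMP and bovine adrenal binding protein (150 min, 4 °C), charcoal separation, scintillation counting; expressed as percentage inhibition.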

[5] = target: T5, Adenosine receptor A1 (Homo sapiens) (UniProt P30542); experiment: Displacement of [3H]DPCPX from human recombinant adenosine A1 receptor expressed in CHO cell membranes at 1 uM by scintillation counting; how it was run: as §1
T5 sequence (whole entry): T1 sequence (P30542 whole entry)

[6] = target: T2, Adenosine receptor A2a; details: CHO, 10 uM
[7] = target: T2, Adenosine receptor A2a; experiment: Displacement of [3H]ZM241385 from human recombinant adenosine A2A receptor expressed in CHO cell membranes by scintillation counting
[8] = target: T6, Adenosine receptor A3 (Homo sapiens, UniProt P0DMS8); experiment: Displacement of [125I]I-AB-MECA from human recombinant adenosine A3 receptor expressed in CHO cells by scintillation counting; type: cell-based; how it was run: as §2
T6 sequence (P0DMS8 whole entry): T3 sequence (whole entry)

T2 sequence (P29274 whole entry): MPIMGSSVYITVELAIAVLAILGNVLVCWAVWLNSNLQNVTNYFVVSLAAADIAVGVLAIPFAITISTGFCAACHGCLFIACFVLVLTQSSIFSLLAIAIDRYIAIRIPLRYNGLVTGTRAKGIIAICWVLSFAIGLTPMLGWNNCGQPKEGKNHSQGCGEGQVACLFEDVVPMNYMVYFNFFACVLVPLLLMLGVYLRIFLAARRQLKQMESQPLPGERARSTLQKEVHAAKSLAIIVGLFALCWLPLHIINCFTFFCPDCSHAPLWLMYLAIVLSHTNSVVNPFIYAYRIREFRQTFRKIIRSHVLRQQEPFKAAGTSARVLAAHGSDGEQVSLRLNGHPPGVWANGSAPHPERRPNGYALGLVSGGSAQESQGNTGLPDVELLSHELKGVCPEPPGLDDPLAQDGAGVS

| Ki [1] [nM] | inhibition [2] [%] | inhibition [3] [%] | inhibition [4] [%] | inhibition [5] [%] | inhibition [6] [%] | Ki [7] [nM] | Ki [8] [nM] | Structure (SMILES) |
| --- | --- | --- | --- | --- | --- | --- | --- | --- |
| 455 | 1 | 1 | 3 |  |  |  |  | Nc1nc2c(NCc3ccccc3)cccc2c2cn(-c3ccccc3)nc12 |
|  | 11 | 28 | 5 | 40 |  |  |  | Nc1nc2c(OCCc3ccccc3)cccc2c2cn(-c3ccccc3)nc12 |
|  |  |  |  |  | 43 |  |  | O=c1[nH]c2ccccc2c2cn(-c3ccccc3)nc12 |
| 970 |  |  | 4 |  |  | 750 | 500 | Cn1cc2c(n1)c(N)nc1c(OCc3ccccc3)cccc12 |
|  | 1 | 12 | 2 | 2 |  |  |  | Cn1cc2c(n1)c(=O)[nH]c1ccccc12 |
|  | 1 | 18 | 5 | 8 |  |  |  | Nc1cccc2c1[nH]c(=O)c1nn(-c3ccccc3)cc12 |
|  | 1 | 33 | 2 | 20 |  |  |  | O=c1[nH]c2c(OCc3ccccc3)cccc2c2cn(-c3ccccc3)nc12 |
|  | 5 | 16 | 4 | 1 |  |  |  | O=c1[nH]c2c(O)cccc2c2cn(-c3ccccc3)nc12 |
| 300 | 35 | 29 | 2 |  |  |  |  | Nc1nc2c(Br)cccc2c2cn(-c3ccccc3)nc12 |
|  | 17 | 16 | 5 | 8 |  |  |  | O=c1[nH]c2c(Br)cccc2c2cn(-c3ccccc3)nc12 |
|  | 1 | 14 | 5 | 3 |  |  |  | O=C(Nc1cccc2c1[nH]c(=O)c1nn(-c3ccccc3)cc12)OCc1ccccc1 |
|  | 1 |  | 3 | 2 |  |  | 600 | Cn1cc2c(n1)c(=O)[nH]c1c(OCc3ccccc3)cccc12 |
| 140 | 16 | 20 | 5 |  |  |  |  | Nc1nc2c(OCc3ccccc3)cccc2c2cn(-c3ccccc3)nc12 |
| 100 | 19 | 20 | 4 |  |  |  |  | Nc1nc2c(O)cccc2c2cn(-c3ccccc3)nc12 |
|  | 1 | 6 | 7 | 6 |  |  |  | O=c1[nH]c2c(OC(c3ccccc3)c3ccccc3)cccc2c2cn(-c3ccccc3)nc12 |
|  | 26 | 18 | 5 | 20 |  |  |  | Cn1cc2c(n1)c(N)nc1ccccc12 |
